M4 PAM: positive allosteric modulators of human muscarinic M4 receptor; 360,000 compounds, 0.4% hits; activation, % at 3 µM; P08173; AID 624126; CHO-K1 hM4/Gqi5, Fluo-8 calcium fluorescence, ACh EC20; 0% = ACh EC20, 100% = maximal ACh;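 active = activation above its plate's cutoff, the mean activation of sample wells plus 3 SD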
Target sequence (P08173 whole entry, looked up): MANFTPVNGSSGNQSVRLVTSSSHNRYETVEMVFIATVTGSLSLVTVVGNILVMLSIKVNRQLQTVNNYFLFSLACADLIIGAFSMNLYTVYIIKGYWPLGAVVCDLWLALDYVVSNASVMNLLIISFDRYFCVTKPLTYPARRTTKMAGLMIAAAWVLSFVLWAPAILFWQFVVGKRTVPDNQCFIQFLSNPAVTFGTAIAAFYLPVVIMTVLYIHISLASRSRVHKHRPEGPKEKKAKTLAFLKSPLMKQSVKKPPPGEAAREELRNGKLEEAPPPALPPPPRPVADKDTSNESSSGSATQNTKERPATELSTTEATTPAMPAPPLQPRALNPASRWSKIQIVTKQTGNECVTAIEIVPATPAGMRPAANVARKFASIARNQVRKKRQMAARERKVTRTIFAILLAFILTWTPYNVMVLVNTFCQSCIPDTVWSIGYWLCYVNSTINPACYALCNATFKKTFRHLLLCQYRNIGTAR
CHRM4 agonist: CHRM4 agonism in calcium assay | P08173 | AID 624127 | 360,000 compounds, 0.14% hits | activation, % at 3 µM | CHO-K1 hM4/Gqi5, Fluo-8 calcium fluorescence; vehicle 0%, full acetylcholine response 100%;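 active = activation above the run mean over all test wells plus 3 SD, cut at about 32% in these data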;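 also: peak over basal fluorescence ratio per well then scaled between controls; 0% = DMSO wells and 100% = acetylcholine at EC100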
CHRM5 antagonist: blocks acetylcholine activation of human M5 receptor; P08912; CHO-hM5 cells, Fluo-8 calcium fluorescence, ACh EC80; inhibition, % at 3 µM; 360,000 compounds, 0.59% hits; AID 624040;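 active = inhibition above a per-plate cutoff, the mean of that plate's test compounds plus 3 SD, cut at about 27% in these data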;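 also: 0% = acetylcholine EC80 with DMSO and 100% = DMSO without agonist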
M5 ag: agonists of human muscarinic M5 receptor (CHRM5) | 360,000 compounds, 0.19% hits | CHO-K1 hM5 cells, Fluo-8 calcium fluorescence; 0% DMSO wells, 100% maximal acetylcholine response | activation, % at 3 µM;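 active = activation above the run's mean over test compounds plus 3 SD, cut at about 23% in these data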;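 also: signal is peak over basal fluorescence ratio across the kinetic read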
CHRM4 antagonist: CHRM4 antagonism in calcium assay | P08173 | CHO-hM4 cells, ACh EC80, Fluo-8 calcium fluorescence | inhibition, % at 3 µM | 360,000 compounds, 0.73% hits | AID 624125;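 active = inhibition above its plate's cutoff, the mean inhibition of sample wells plus 3 SD, cut at about 27% in these data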;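 also: 0% = acetylcholine EC80 with DMSO and 100% = DMSO without agonist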
M5 PAM: CHRM5 positive allosteric modulation. CHO-K1 hM5, Fluo-8 calcium, ACh EC20 PAM; 0% = ACh EC20, 100% = ACh EC100. activation, % at 3 µM. 360,000 compounds, 0.3% hits;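 active = activation above the run cutoff, the mean activation of all test compounds plus 3 SD, cut at about 18% in these data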
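Assay system – human M5 receptor in CHO-K1 cells · Read-out – % activation, ACh-normalized · Technique – Fluo-8 calcium fluorescence · Dosing – single-point, 3 µM nominal · Incubation – Fluo-8 loading 80 min at 37 °C plus 30 min room temperature · Repeats – singlicate, one well per test compound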
* marks the source's active call; other numbers are inactive results; + = active, no number. In the library only some 1.8% were active in any assay of this set; here they are far more common.

SMILES	M4 PAM	CHRM4 agonist	CHRM5 antagonist	M5 ag	CHRM4 antagonist	M5 PAM
Cc1ccc(CN2C(=O)CCC2C(=O)NC2CC2)cc1 (centres undefined)	26*	0	-4	1	-8	13
COC(CN(C)C(=O)c1ccc(CS(=O)(=O)c2ccccc2C)o1)OC	5	2	1	-5	1	-1
O=C(CCNS(=O)(=O)c1ccc(OC(F)(F)F)cc1)NC1CC1	6	1	15	3	4	-1
CN(C)CCOc1ccc(-c2c(-c3ccsc3)sc3ccccc23)cc1	4	3	11	-2	20	-3
C/C=C(\C)C(=O)NCCN1C2=NC[C@@H](C)N2C[C@H]1Cc1ccc(O)cc1	30*	0	-4	-2	0	13
O=C(Nc1ccc(N2CCN(C(=O)c3ccc(Cl)cc3)CC2)cc1)c1cccnc1	-6	9	3	4	11	-6
CC1CCN(CCCCOc2cccc(Br)c2)CC1	-16	5	14	-7	68*	-19
O=C(Nc1ccc(OC(F)F)cc1)Nc1cccc(C(F)(F)F)c1	-19	13	37*	5	12	-18
CCC1CCCCN1CCCNC(=O)CNC(=O)c1nn(-c2ccc(OC)c(Cl)c2)c(=O)c2ccccc12 (centres undefined)	-18	3	10	-7	37*	-2
COc1ccccc1-[n+]1c(C)cc(/C=C2\Sc3ccccc3N2C)cc1C	-40	16	53*	14	40*	-29
CCOC(=O)Cc1csc(NS(=O)(=O)c2ccc([N+](=O)[O-])cc2)n1	1	1	12	2	-4	-2
COC(=O)c1[nH]c2ccc(F)cc2c1NS(=O)(=O)c1ccc(OC)cc1	-13	8	1	-2	29*	-6
CN1CCN(C2Cc3ccccc3Sc3ccc(Cl)cc32)CC1 (centres undefined)	-19	6	54*	0	52*	-18
Cc1cccc(OCC(=O)Nc2c3c(nn2C(C)(C)C)CS(=O)(=O)C3)c1	-1	2	-9	1	-11	-1
Cc1ccc(NC(=O)CCc2c(C)[nH]c(=O)c(C#N)c2C)cc1	-4	0	3	-3	7	0
COc1cccc(NC(=O)C2C3C=CC(O3)C2C(=O)NCc2cccnc2)c1 (centres undefined)	37*	0	6	0	2	3
COc1ccc(S(=O)(=O)Nc2c(C(=O)O)[nH]c3ccc(OC)cc23)cc1	14	1	7	-4	6	2
CCCCC(=O)N1CCN(c2nc3ccc(Cl)cc3s2)CC1	23*	15	5	0	2	-8
CC1=C(C(=O)N(C(C)C)C(C)C)CC(CC(=O)NCc2cccs2)C(=O)N1Cc1ccc(C(C)(C)C)cc1 (centres undefined)	-6	1	9	-1	2	-5
CCOc1ccc(-c2nnc(-c3ccncc3)o2)cc1	25*	4	-14	-7	-15	42*
O=C(Nc1ccc(Cl)cc1)c1csc(-c2ccccc2)n1	34*	-2	2	0	-7	4
CC(C)C(=O)Nc1nc2cc3c(cc2s1)OCCO3	-8	-1	6	3	0	-4
O=C(Nc1nc(-c2ccccc2)cs1)c1ccc(N2CCOCC2)c([N+](=O)[O-])c1	-35	22	30*	11	44*	-18
CCN(CC)CCNC(=O)C1c2ccccc2Oc2ccccc21	-18	1	59*	-8	37*	-18
Cc1cc2oc(C(=O)NCc3ccccc3)cc(=O)c2cc1C	-18	1	97*	-8	98*	-22
SMILES	M4 PAM	CHRM4 agonist	CHRM5 antagonist	M5 ag	CHRM4 antagonist	M5 PAM
COc1ccc(NS(=O)(=O)c2cccc(C(=O)N/N=C/c3cn(-c4ccccc4)nc3-c3ccccc3)c2)cc1	-20	1	11	-2	51*	-3
CC(C)NC(=O)CN1CCN(Cc2nc(C(c3ccccc3)c3ccccc3)no2)CC1	-20	3	21	-17	25	-35
O=C1c2cccc3c(N4CCCCC4)ccc(c23)C(=O)N1c1cccc(O)c1	-24	41*	37*	141*	36*	-19
O=C(CCN1CCc2ccccc2C1)Nc1ccccc1	6	1	-4	-6	-14	35*
CC1CCN(C(C)C(=O)Nc2cc(S(=O)(=O)N3CCCCC3)ccc2Cl)CC1 (centres undefined)	2	-2	12	1	2	-2
COC(=O)c1ccc(CN2CCC(CO)(Cc3cccc(OC)c3)CC2)cc1	-19	3	5	-10	18	-12
COc1ccc(N=C2S/C(=C\c3ccc(N4CCOCC4)o3)C(=O)N2CCc2c[nH]c3ccccc23)cc1	-13	8	11	10	45*	-1
O=C(NCCCn1ccnc1)C(=O)NC1CCCCC1	10	0	0	-1	-1	19*
CCN(CC)CCCOC(=O)C(c1ccccc1)c1ccccc1	-15	2	98*	-6	91*	-24
CCN(CC)CCCCN1c2ccccc2Sc2ccccc21	-17	10	88*	-4	73*	-22
Cc1cccc(OC(=O)NCCOC(=O)N(O)c2ccc(Cl)cc2)c1	16	12	32*	7	10	-13
Cc1ccc(S(=O)(=O)N(C)c2ccc(OCC(=O)Nc3nc4ccccc4s3)cc2)cc1	-13	10	31*	0	21	-16
COc1ccc(-c2cn3cccnc3n2)cc1NC(=O)C1CC1	9	1	-3	-1	26*	19*
O=C(Nc1ccc(Cl)cc1)C1C2C=CC3(O2)C1C(=O)N(CCN1CCCCC1)C3C(=O)NC1CCCCC1 (centres undefined)	-1	1	14	-4	-5	-1
COC(=O)c1[nH]c2ccc(F)cc2c1NS(=O)(=O)c1ccc(F)c(C)c1	-31	5	20	-5	40*	-10
COc1ncnc2c1ncn2CCCN1CCN(c2ccccn2)CC1	6	1	3	2	-9	4
Cc1cc(OCC(=O)Nc2ccc(CN3CCCCC3)cc2)ccc1Cl	-21	36*	19	2	18	-15
COc1ccc(CCCc2nnc(SCC(=O)NN)o2)c(C)c1	0	2	2	-3	-2	5
Cc1sc[n+](CC(=O)c2ccc(Br)cc2)c1C	-4	0	15	-6	3	-6
